Assay outcomes as filed in PubChem.
A selection: hits, their analogues and other compounds. The true share with any hit is near 1.5%.
FLuc act counter = FLuc activators, initial screening, artefact control for FLuc-dependent activation tests, biochemical, ATPlite luminescence; activation factor at 10 µM; ATPlite luciferase biochemical, 10 min; 0 = ATP-free wells, 1 = DMSO control; Luciferin 4-monooxygenase (Photinus pyralis), P08659; 200,000 tested, under 10 active; AID 1027, 2008;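 active = luciferase activation factor, scaled between plate controls, of at least 2 with compound at 10 µM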
Target sequence (P08659 whole entry, looked up): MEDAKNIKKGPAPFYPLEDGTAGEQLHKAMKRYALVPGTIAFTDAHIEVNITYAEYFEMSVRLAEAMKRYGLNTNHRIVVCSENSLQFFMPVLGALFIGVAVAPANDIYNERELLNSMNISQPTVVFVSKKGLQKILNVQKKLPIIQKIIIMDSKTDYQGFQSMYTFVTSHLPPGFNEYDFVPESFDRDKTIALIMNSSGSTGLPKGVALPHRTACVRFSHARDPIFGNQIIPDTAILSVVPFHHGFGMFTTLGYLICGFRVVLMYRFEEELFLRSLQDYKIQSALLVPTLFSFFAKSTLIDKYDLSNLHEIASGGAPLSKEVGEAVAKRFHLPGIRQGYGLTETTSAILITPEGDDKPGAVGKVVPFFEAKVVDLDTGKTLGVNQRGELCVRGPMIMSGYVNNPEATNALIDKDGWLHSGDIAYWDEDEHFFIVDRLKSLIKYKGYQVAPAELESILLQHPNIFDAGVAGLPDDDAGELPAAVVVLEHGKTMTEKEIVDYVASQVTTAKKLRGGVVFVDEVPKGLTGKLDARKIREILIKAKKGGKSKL
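System: luciferase plus luciferin reagent, cell-free; medium: PBS as buffer for the ATP substrate; dosing: test compounds dosed from 2 mM stocks in 100% DMSO; timing: 10 min post-reagent at room temperature; measured by: luminescence measurement of luciferase light output; evaluation: luciferase activation, seen as luminescence increase over controls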
PPC-1+TRAIL kill = compounds killing PPC-1 cancer cells with TRAIL present, primary screen, TRAIL potentiator project, ATPLite luminescence, uHTS; PPC-1 cells + TRAIL, ATPLite viability luminescence; cell killing (% activity), % at 4 µM or 5 µM; actives 0.41% (n = 220,000);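 active = cell killing above 50% in the first pass at 4 µM, then a duplicate retest at 5 µM averaging 50% or more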;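 also: plate controls were cells with TRAIL plus DMSO for no effect and medium-only wells lacking cells for full effect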
FLuc inh counter = firefly luciferase enzyme inhibitors, primary screen, artefact control for luciferase-based inhibitor screens, biochemical, luminescence, ATPLite | Luciferin 4-monooxygenase (Photinus pyralis), P08659 | 10 min | inhibition, % at 10 µM | actives 1.5% (n = 200,000) | AID 1006, 2008;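 active = inhibition above about 50% when tested at 10 µM, limit read from the data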
TRAIL sens C8 = viability loss with TRAIL in NB7+C8 cells, primary screen, TRAIL sensitizer project, cell-based, ATPlite luminescence | inhibition (viability loss, TRAIL sensitization), % at 10 µM | actives 1% (n = 360,000);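 active = compounds causing at least 50% loss of cell viability in the single-dose screen, relative to plate controls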
Numbers without * were called inactive; . = no result shown.

SMILES	FLuc act counter	PPC-1+TRAIL kill	FLuc inh counter	TRAIL sens C8
c1ccc(-c2nn3c(Cn4nnc5ccccc54)nnc3s2)nc1	1	11	-4	17
O=C(CSc1cn(Cc2ccccc2)c2ccccc12)Nc1nccs1	0.5	45	50*	-25
CCN1CCc2c(sc(NC(=O)c3ccc(S(=O)(=O)N(C)c4ccccc4)cc3)c2C(=O)NC)C1	.	.	.	55*
Cn1sc(NC(=O)c2ccc(Cl)cc2)nc1=O	0.2	25	78*	50*
C#CCSc1nnc(-c2sc(-c3ccccc3)nc2C)n1C	1	-4	-1	80*
CCOC(=O)N1CCN(C(=O)c2ccc(Cn3c(=S)[nH]c4ccc(Br)cc4c3=O)cc2)CC1	.	.	.	53*
CCOc1ccc2nc(NC(=O)Nc3cccs3)sc2c1	0.3	10	67*	46
O=C1C=C(Nc2ccccc2O)c2ccccc2C1=O	1	34	3	48
COc1ccc(-c2cc(=O)c3cc(C)ccc3[nH]2)cc1	0.2	40	82*	73*
Cc1[nH]n(-c2cccc3ccccc23)c(=O)c1/C=N/NC(=O)c1cccc([N+](=O)[O-])c1	1.1	14	-6	13
Nc1[nH]c(N=NC(=O)c2ccccc2)c2ccccc12	0.4	27	61*	-1
Cc1ccc2cc3cc(C(=O)N4CCCCC4C)oc3nc2c1 (centres undefined)	0.4	40	55*	30
O=C(/C=C/c1ccc2c(c1)OCO2)c1ccc[nH]1	0.2	25	76*	25
Nn1c(=O)[nH]c2ccccc2c1=O	1.1	28	-8	-5
COc1cc(C(=O)Nc2cc(C)ccn2)cc(OC)c1OC	1	29	-3	-3
Cc1ccc(N(NC(=O)C(O)(c2ccccc2)c2ccccc2)C(=O)CCl)cc1	0.9	30	5	54*
CCOC(=O)c1ccc(N/C=C/C(=O)c2ccc(OC)c(OC)c2)cc1	1	8	-4	18
COc1ccc(CN2CCN(Cc3ccc(C)cc3)CC2)c(OC)c1	.	.	.	5
O=C(CCSCc1ccccc1Cl)N1CCN(c2ccccn2)CC1	1	4	-1	-1
N/C(=N\OC(=O)c1ccccc1)c1ccn[nH]1	.	.	.	56*
CN(C)c1ccc(-c2nc3ccccn3c2/N=C/c2ccc(Br)cc2)cc1	0.1	38	94*	53*
CC(C)n1c(/N=C/c2c[nH]c3ccccc23)nc2ccccc21	0.7	-17	33	1
COc1ccc(-c2nc3ccccn3c2NCc2ccc3c(c2)OCO3)cc1	0.6	22	43	21
O=C(Nc1ccc2[nH]ncc2c1)c1ccc(F)cc1	.	.	.	38
O=C(Cc1cccs1)Nc1cccc(-c2nc3cc4ccccc4cc3[nH]2)c1	0.2	47	75*	73*
SMILES	FLuc act counter	PPC-1+TRAIL kill	FLuc inh counter	TRAIL sens C8
Cc1ccc(S(=O)(=O)NCCNC(=O)c2cc(OCC(F)(F)F)ccc2OCC(F)(F)F)cc1	1	13	2	-13
Cc1ccc(NC(=O)c2ccccc2F)nc1	0.5	9	52*	15
O=[N+]([O-])c1ccc(O)c(C=Nc2ccc3nc(-c4ccccc4)[nH]c3c2)c1	0.6	17	41	18
Cc1ccc(Cl)cc1N1CCN(C(=O)c2noc(C)c2[N+](=O)[O-])CC1	.	.	.	95*
CCC(=O)OCC(=O)c1cc(C)n(-c2ccc(Br)cc2)c1C	0.4	-3	59*	7
Cc1cccc(-c2nnc(-c3ccc(N)cc3)o2)c1	0.4	32	56*	38
CCCCc1ccc(NC(=O)c2ccc(N(C)S(C)(=O)=O)cc2)cc1	.	17	.	53*
Cc1ccc(C(C)C)c(OCCNCc2ccccc2)c1	.	.	.	8
Cc1cc(C=C2C(=O)c3ccccc3C2=O)c(C)n1-c1ccccc1	0.1	5	90*	78*
CCCCOc1ccc(/C=C2/Sc3ccccc3C2=O)cc1	0.6	14	36	2
Cc1ccc2nsnc2c1NC(=O)c1sc2ccccc2c1Cl	1	7	0	11
CCC(=O)N1CCN(c2ccc(NC(=O)c3cc4ccccc4o3)cc2Cl)CC1	1	25	-4	61*
COc1cccc(-c2cn3nc4c(nc3n2)CCCC4)c1	0.3	3	68*	53*
O=C(NC1=NCCS1)c1cc(-c2ccc(-c3ccccc3)cc2)nc2ccccc12	0.3	45	73*	65*
CCCCCCN(C(=O)CCl)c1ccccc1	.	22	.	96*
CC(=O)Nc1ccc(S(=O)(=O)N(C)c2ccccc2)cc1	1	-7	-3	3
COCCNC(=O)CN(C(=O)CCC(=O)Nc1ccccn1)c1ccc(C)c(C)c1	.	.	.	-3
COc1ccc(C(=O)NNC(=S)Nc2ccccc2)cc1	0.4	22	57*	27
Cc1cc(C(=O)COc2ccccc2Cl)c(C)n1-c1ccc2c(c1)OCO2	0.9	-7	8	45
CCOc1ccc(C(=O)Nc2cccc(-c3ccc(N4CCOCC4)nn3)c2)cc1OCC	.	.	.	44
CCOC(=O)c1cc(C(=O)Nc2cccc(C)c2)nn1C	0.4	21	60*	34
O=C(Nc1ccc(C(=O)O)cc1)/C(=C\C=C\c1ccccc1)NC(=O)c1ccccc1Cl	.	.	.	54*
Cc1cc(C(=O)Nc2ccc3c(c2)OCO3)cs1	0.3	48	65*	36
Cc1ccc(NC(=O)Nc2ccccc2C(N)=O)cc1	.	9	.	-25
Cc1ccc2nc(-c3ccccn3)[nH]c2c1	.	.	.	70*
SMILES	FLuc act counter	PPC-1+TRAIL kill	FLuc inh counter	TRAIL sens C8
O=C1/C(=C/c2ccccc2)CN(C(=O)CCN2CCOCC2)C/C1=C\c1ccccc1	.	.	.	56*
C/C(=N\NC(=O)c1nn(C)c(C)c1Br)c1cccc(NC(=O)c2ccc(F)cc2)c1	0.3	36	69*	53*
Cc1ccc(N2N=C(c3ccc(F)cc3)CC2c2ccco2)cc1 (centres undefined)	1	6	3	6
COc1ccc(-c2nsc3c(N4CCCC4)ncnc23)cc1	0.1	5	86*	81*
c1ccc(CNc2nc3ccccc3[nH]2)cc1	0.4	45	64*	40
Cc1ccc(-c2nc(-c3ccncc3)no2)cc1Cl	.	.	.	1
O=C(OCC#CCSc1nnc(-c2cccc3ccccc23)o1)c1cccc2[nH]ccc12	.	.	.	-8
